Reference: ChEMBL document CHEMBL2380298, “Synthesis and antimicrobial activity of novel amphiphilic aromatic amino alcohols” (2013)

Legend:
Assay type in all cases: functional
[1] = test system: Staphylococcus aureus; experiment: Antimicrobial activity against Staphylococcus aureus ATCC 29213 by broth dilution method; conditions: for MIC: Staphylococcus aureus, ATCC 29213
[2] = test system: Staphylococcus aureus; experiment: Antimicrobial activity against methicillin-resistant Staphylococcus aureus clinical isolate 235 by broth dilution method
[3] = test system: Staphylococcus aureus; experiment: Antimicrobial activity against methicillin-resistant Staphylococcus aureus clinical isolate 218 by broth dilution method
[4] = test system: Staphylococcus aureus; experiment: Antimicrobial activity against methicillin-resistant Staphylococcus aureus clinical isolate 232 by broth dilution method
[5] = test system: Staphylococcus aureus; experiment: Bactericidal activity against methicillin-resistant Staphylococcus aureus clinical isolate 255 after 24 hrs; conditions: isolate 255, 24 h
Method in brief: (§1)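 Bactericidal concentration: 0.1 ml from wells at the MIC dilution and the dilutions on either side was streaked onto tryptic soy agar and incubated 24 h. It was taken as the lowest drug concentration giving no growth (100% killing).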

[6] = test system: Staphylococcus epidermidis; experiment: Bactericidal activity against Staphylococcus epidermidis ATCC 12228 after 24 hrs; conditions: ATCC 12228, 24 h
Method in brief: (§2)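 MBC: after MIC determination, 0.1 ml from the MIC well and from two dilutions either side streaked on tryptic soy agar, incubated 24 h; MBC taken as lowest concentration giving no growth (100% kill).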

[7] = test system: Staphylococcus aureus; experiment: Bactericidal activity against methicillin-resistant Staphylococcus aureus clinical isolate 257 after 24 hrs; conditions: isolate 257, 24 h; method in brief: as §1
[8] = test system: Staphylococcus aureus; experiment: Bactericidal activity against methicillin-resistant Staphylococcus aureus clinical isolate 259 after 24 hrs; conditions: isolate 259, 24 h; method in brief: as §1
[9] = test system: Staphylococcus aureus; experiment: Bactericidal activity against methicillin-resistant Staphylococcus aureus clinical isolate 238 after 24 hrs; conditions: isolate 238, 24 h; method in brief: as §1
[10] = test system: Staphylococcus aureus; experiment: Bactericidal activity against methicillin-resistant Staphylococcus aureus clinical isolate 212 after 24 hrs; conditions: isolate 212, 24 h; method in brief: as §1
[11] = test system: Staphylococcus aureus; experiment: Bactericidal activity against methicillin-resistant Staphylococcus aureus clinical isolate 236 after 24 hrs; conditions: isolate 236, 24 h; method in brief: as §1
[12] = test system: Staphylococcus aureus; experiment: Bactericidal activity against methicillin-resistant Staphylococcus aureus clinical isolate 237 after 24 hrs; conditions: isolate 237, 24 h; method in brief: as §1
[13] = test system: Staphylococcus aureus; experiment: Antimicrobial activity against methicillin-resistant Staphylococcus aureus clinical isolate 212 by broth dilution method
[14] = test system: Staphylococcus aureus; experiment: Bactericidal activity against methicillin-resistant Staphylococcus aureus clinical isolate 178 after 24 hrs; conditions: isolate 178, 24 h; method in brief: as §1
[15] = test system: Staphylococcus aureus; experiment: Antimicrobial activity against methicillin-resistant Staphylococcus aureus clinical isolate 260 by broth dilution method
[16] = test system: Nakaseomyces glabratus; experiment: Antimicrobial activity against Candida glabrata ATCC 18804 by broth dilution method
[17] = test system: Staphylococcus aureus; experiment: Antimicrobial activity against methicillin-resistant Staphylococcus aureus clinical isolate 215 by broth dilution method
[18] = test system: Candida parapsilosis; experiment: Antimicrobial activity against Candida parapsilosis ATCC 90030 by broth dilution method; conditions: Lodderomyces parapsilosis
[19] = test system: Staphylococcus aureus; experiment: Antimicrobial activity against methicillin-resistant Staphylococcus aureus clinical isolate 238 by broth dilution method
[20] = test system: Staphylococcus aureus; experiment: Bactericidal activity against methicillin-resistant Staphylococcus aureus clinical isolate 232 after 24 hrs; conditions: isolate 232, 24 h; method in brief: as §1
[21] = test system: Staphylococcus aureus; experiment: Antimicrobial activity against methicillin-resistant Staphylococcus aureus clinical isolate 255 by broth dilution method
[22] = test system: Staphylococcus aureus; experiment: Bactericidal activity against Staphylococcus aureus ATCC 29213 after 24 hrs; conditions: ATCC 29213, 24 h; method in brief: as §1
[23] = test system: Staphylococcus aureus; experiment: Antimicrobial activity against methicillin-resistant Staphylococcus aureus clinical isolate 259 by broth dilution method
[24] = test system: Staphylococcus epidermidis; experiment: Antimicrobial activity against Staphylococcus epidermidis ATCC 12228 by broth dilution method; conditions: for MIC: Staphylococcus epidermidis, ATCC 12228
[25] = test system: Staphylococcus aureus; experiment: Antimicrobial activity against methicillin-resistant Staphylococcus aureus clinical isolate 205 by broth dilution method
[26] = test system: Staphylococcus aureus; experiment: Antimicrobial activity against methicillin-resistant Staphylococcus aureus clinical isolate 231 by broth dilution method
[27] = test system: Staphylococcus aureus; experiment: Antimicrobial activity against methicillin-resistant Staphylococcus aureus clinical isolate 257 by broth dilution method
[28] = test system: Staphylococcus aureus; experiment: Antimicrobial activity against methicillin-resistant Staphylococcus aureus clinical isolate 207 by broth dilution method
[29] = test system: Staphylococcus aureus; experiment: Antimicrobial activity against methicillin-resistant Staphylococcus aureus clinical isolate 237 by broth dilution method
[30] = test system: Candida tropicalis; experiment: Antimicrobial activity against Candida tropicalis ATCC 750 by broth dilution method
[31] = test system: Staphylococcus aureus; experiment: Bactericidal activity against methicillin-resistant Staphylococcus aureus clinical isolate 235 after 24 hrs; conditions: isolate 235, 24 h; method in brief: as §1
[32] = test system: Staphylococcus aureus; experiment: Antimicrobial activity against methicillin-resistant Staphylococcus aureus clinical isolate 178 by broth dilution method
[33] = test system: Staphylococcus aureus; experiment: Antimicrobial activity against methicillin-resistant Staphylococcus aureus clinical isolate by broth dilution method; conditions: for MIC50 / MIC90: Staphylococcus aureus
[34] = test system: Staphylococcus aureus; experiment: Antimicrobial activity against methicillin-resistant Staphylococcus aureus clinical isolate 264 by broth dilution method
[35] = test system: Staphylococcus aureus; experiment: Antimicrobial activity against methicillin-resistant Staphylococcus aureus clinical isolate 227 by broth dilution method
[36] = test system: Staphylococcus aureus; experiment: Bactericidal activity against methicillin-resistant Staphylococcus aureus clinical isolate 264 after 24 hrs; conditions: isolate 264, 24 h; method in brief: as §1
[37] = test system: Escherichia coli; experiment: Antimicrobial activity against Escherichia coli ATCC 11229 by broth dilution method; conditions: for MIC: Escherichia coli, ATCC 11229
[38] = test system: Staphylococcus aureus; experiment: Antimicrobial activity against methicillin-resistant Staphylococcus aureus clinical isolate 176 by broth dilution method
[39] = test system: Staphylococcus aureus; experiment: Bactericidal activity against methicillin-resistant Staphylococcus aureus clinical isolate 231 after 24 hrs; conditions: isolate 231, 24 h; method in brief: as §1
[40] = test system: Candida albicans; experiment: Antimicrobial activity against Candida albicans ATCC 22019 by broth dilution method
[41] = test system: Staphylococcus aureus; experiment: Antimicrobial activity against methicillin-resistant Staphylococcus aureus clinical isolate 225 by broth dilution method
[42] = test system: Staphylococcus aureus; experiment: Antimicrobial activity against methicillin-resistant Staphylococcus aureus clinical isolate 195 by broth dilution method
[43] = test system: Staphylococcus aureus; experiment: Antimicrobial activity against methicillin-resistant Staphylococcus aureus clinical isolate 236 by broth dilution method
[44] = test system: Pseudomonas aeruginosa; experiment: Antimicrobial activity against Pseudomonas aeruginosa ATCC 27853 by broth dilution method
[45] = test system: Staphylococcus aureus; experiment: Bactericidal activity against methicillin-resistant Staphylococcus aureus clinical isolate 260 after 24 hrs; conditions: isolate 260, 24 h; method in brief: as §1
[46] = test system: Escherichia coli; experiment: Bactericidal activity against Escherichia coli ATCC 11229 after 24 hrs; conditions: ATCC 11229, 24 h; method in brief: as §2
[47] = test system: Staphylococcus aureus; experiment: Bactericidal activity against methicillin-resistant Staphylococcus aureus clinical isolate 176 after 24 hrs; conditions: isolate 176, 24 h; method in brief: as §1

For `CCCCCCCCCCOc1ccc(CNC(CO)(CO)CO)cc1.Cl`, which “-logMIC” value [1] is on record?
Its value is 4.7.

What about the MIC [1] of the same compound?
The MIC was 8 µg/mL.

And the MIC [2]?
Its MIC is 4 µg/mL.

And the MIC [3]?
Its MIC is 4 µg/mL.

And the MIC [4]?
The MIC was 16 µg/mL.

What about the MBC [5] of the same compound?
Its MBC is 8 µg/mL.

What about the MBC [6] of the same compound?
Its MBC is 8 µg/mL.

And the MBC [7]?
Its MBC is 8 µg/mL.

What about the MBC [8] of the same compound?
The MBC was 4 µg/mL.

What about the MBC [9] of the same compound?
Its MBC is 8 µg/mL.

And the MBC [10]?
The MBC was 128 µg/mL.

And the MBC [11]?
The MBC was 4 µg/mL.

What about the MBC [12] of the same compound?
The MBC was 16 µg/mL.

And the MIC [13]?
Its MIC is 8 µg/mL.

And the MBC [14]?
Its MBC is 128 µg/mL.

And the MIC [15]?
Its MIC is 8 µg/mL.

And the MIC [16]?
Its MIC is 2 µg/mL.

What about the MIC [17] of the same compound?
Its MIC is 4 µg/mL.

And the MIC [18]?
The MIC was 8 µg/mL.

What about the MIC [19] of the same compound?
Its MIC is 8 µg/mL.

And the MBC [20]?
The MBC was 32 µg/mL.

And the MIC [21]?
The MIC was 4 µg/mL.

And the MBC [22]?
The MBC was 8 µg/mL.

What about the MIC [23] of the same compound?
Its MIC is 4 µg/mL.

And the “-logMIC” value [24]?
Its value is 5.

What about the MIC [24] of the same compound?
Its MIC is 4 µg/mL.

And the MIC [25]?
The MIC was 8 µg/mL.

What about the MIC [26] of the same compound?
The MIC was 8 µg/mL.

And the MIC [27]?
The MIC was 4 µg/mL.

And the MIC [28]?
The MIC was 8 µg/mL.

What about the MIC [29] of the same compound?
The MIC was 16 µg/mL.

What about the MIC [30] of the same compound?
The MIC was 8 µg/mL.

What about the MBC [31] of the same compound?
The MBC was 4 µg/mL.

And the MIC [32]?
The MIC was 8 µg/mL.

And the “-logMIC” value [33]?
Its value is 4.842.

And the MIC50 [33]?
Its MIC50 is 8 µg/mL.

And the MIC90 [33]?
Its MIC90 is 8 µg/mL.

And the MIC [34]?
The MIC was 2 µg/mL.

What about the MIC [35] of the same compound?
The MIC was 4 µg/mL.

And the MBC [36]?
Its MBC is 2 µg/mL.

And the “-logMIC” value [37]?
The value was 4.1.

What about the MIC [37] of the same compound?
Its MIC is 32 µg/mL.

And the MIC [38]?
Its MIC is 8 µg/mL.

What about the MBC [39] of the same compound?
Its MBC is 8 µg/mL.

And the MIC [40]?
The MIC was 4 µg/mL.

What about the MIC [41] of the same compound?
Its MIC is 8 µg/mL.

And the MIC [42]?
Its MIC is 8 µg/mL.

And the MIC [43]?
The MIC was 4 µg/mL.

What about the MIC [44] of the same compound?
Its MIC is 16 µg/mL.

What about the MBC [45] of the same compound?
Its MBC is 16 µg/mL.

And the MBC [46]?
Its MBC is 32 µg/mL.

What does the source list for `CCCCCCCCCCCCOc1ccc(CNC(CO)(CO)CO)cc1.Cl`?
MIC [1]: 8 µg/mL; MIC [2]: 4 µg/mL; MIC [3]: 4 µg/mL; MIC [4]: 8 µg/mL; MBC [5]: 16 µg/mL; MBC [6]: 8 µg/mL; MBC [7]: 16 µg/mL; MBC [8]: 16 µg/mL; MBC [9]: 4 µg/mL; MBC [47]: 128 µg/mL; MBC [10]: 128 µg/mL; MBC [11]: 8 µg/mL; MBC [12]: 4 µg/mL; MIC [13]: 8 µg/mL; MIC [15]: 4 µg/mL; MIC [16]: 2 µg/mL; MIC [17]: 8 µg/mL; MIC [18]: 4 µg/mL; MIC [19]: 4 µg/mL; MBC [20]: 16 µg/mL; MIC [21]: 4 µg/mL; MBC [22]: 8 µg/mL; MIC [23]: 4 µg/mL; -logMIC [24]: 4.73; MIC [24]: 8 µg/mL; MIC [25]: 8 µg/mL; MIC [26]: 4 µg/mL; MIC [27]: 16 µg/mL; MIC [28]: 4 µg/mL; MIC [29]: 4 µg/mL; MIC [30]: 8 µg/mL; MBC [31]: 32 µg/mL; MIC [32]: 8 µg/mL; -logMIC [33]: 4.842; MIC50 [33]: 4 µg/mL; MIC90 [33]: 8 µg/mL; MIC [34]: 4 µg/mL; MIC [35]: 4 µg/mL; MBC [36]: 8 µg/mL; MIC [37]: > 256 µg/mL; MIC [38]: 8 µg/mL; MBC [39]: 4 µg/mL; MIC [40]: 4 µg/mL; MIC [41]: 8 µg/mL; MIC [42]: 8 µg/mL; MIC [43]: 4 µg/mL; MIC [44]: > 256 µg/mL; MBC [45]: 4 µg/mL
